# High-throughput results deposited in PubChem BioAssay by Sanford-Burnham Center for Chemical Genomics.
# Shown are actives, neighbours in structure and some others; about 3.3% of the full set was active somewhere.
# SENP6 inh = SENP6 protease inhibitors, primary screen, biochemical, luminescence, uHTS | Recombinant SENP6 catalytic domain, aminoluciferin luminescence | inhibition, % at 10 µM | hit rate 1.8% among 330,000 | AID 2599, 2010;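 active = inhibition above about 50% at the single tested dose, limit read from the data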;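 also: plate controls were DMSO wells with enzyme for no effect and DMSO wells lacking enzyme for full effect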
# SENP1 FRET inh = human SENP1 catalytic domain inhibitors, primary screen, biochemical, FRET, uHTS; inhibition, % at 10 µM; Sentrin-specific protease 1 (Homo sapiens), Q9P0U3; hit rate 0.21% among 360,000; recombinant SENP1 catalytic domain, CyPet-SUMO1-YPet FRET cleavage;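 active = inhibition at least 30% at 10 µM, raw YFP signal under a set limit, fluorescence ratio 0.5 to 1.5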;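 also: 0% = enzyme with DMSO and 100% = no enzyme wells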
#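 Material – human SENP1 catalytic domain · Input – SENP1 enzyme, 20 pM final · Compound dosing – single concentration of 10 µM compound, 0.5% DMSO final · Timing – enzyme reaction for 50 min at room temperature, dark · Measured by – FRET fluorescence in CFP and YFP emission channels · Control set – no-enzyme wells low, DMSO-plus-enzyme wells high control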
# SENP8 block-1 = human SENP8 protease inhibitors, primary screen, biochemical, fluorescence, Nedd8 protein substrate, uHTS. recombinant SENP8. hit rate 0.64% among 360,000. inhibition, % at 20 µM; in the data active = inhibition mostly above about 40%, no sharp cut-off; inactive = mostly below about 27%
# Target sequence (Q96LD8 whole entry, looked up): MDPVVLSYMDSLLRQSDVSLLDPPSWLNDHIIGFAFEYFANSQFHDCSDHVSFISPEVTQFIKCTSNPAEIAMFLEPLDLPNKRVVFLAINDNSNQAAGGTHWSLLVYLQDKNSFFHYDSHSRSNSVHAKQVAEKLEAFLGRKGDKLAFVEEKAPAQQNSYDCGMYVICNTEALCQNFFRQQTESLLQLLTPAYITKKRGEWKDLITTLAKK
# SENP7 block = SENP7 protease inhibitors, primary screen, biochemical, luminescence, uHTS; Sentrin-specific protease 7 (Homo sapiens), Q9BQF6; recombinant SENP7, Z-RLRGG-aminoluciferin luminescence, 40 min; inhibition, % at 5 µM; hit rate 1.5% among 330,000; AID 434973, 2010;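 active = inhibition above about 50% at the single test dose, limit read from the data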;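 also: plate controls were DMSO with enzyme for no effect and no enzyme buffer wells for full effect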
# Target sequence (Q9BQF6 706-1050 limits assumed): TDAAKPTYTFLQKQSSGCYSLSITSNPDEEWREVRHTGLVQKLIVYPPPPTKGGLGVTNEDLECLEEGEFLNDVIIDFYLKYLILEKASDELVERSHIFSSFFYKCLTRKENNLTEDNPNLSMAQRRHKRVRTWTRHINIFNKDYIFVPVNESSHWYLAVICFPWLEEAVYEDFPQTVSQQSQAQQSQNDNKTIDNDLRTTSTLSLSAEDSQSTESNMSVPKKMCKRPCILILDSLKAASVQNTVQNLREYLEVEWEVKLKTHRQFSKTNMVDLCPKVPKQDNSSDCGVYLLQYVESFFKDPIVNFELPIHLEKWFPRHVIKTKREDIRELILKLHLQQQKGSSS
# SENP8 block-2 = SENP8 protease inhibitors, primary screen, biochemical, luminescence. Sentrin-specific protease 8 (Homo sapiens), Q96LD8. inhibition, % at 10 µM. purified SENP8, Z-RLRGG-aminoluciferin cleavage. hit rate 1.2% among 330,000; in the data active = inhibition above about 50%
# NRP1-CendR mod = modulators of CendR peptide binding to NRP-1, primary screen, biochemical, fluorescence polarization, uHTS; Neuropilin-1 (Homo sapiens), O14786; FAM-RPARPAR peptide binding to NRP-1; inhibition, % at 25 µM; hit rate 0.85% among 360,000; AID 602438, 2012;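 active = inhibition or corrected inhibition above about 18%, plus a signal ratio from 0.5 to 1.5, limit read from the data, passing the limit was not always enough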
# SENP1 inh conf = human SENP1 catalytic domain inhibitors, confirmation, biochemical, FRET endpoint, single concentration. shares compounds with SENP1 FRET inh. recombinant SENP1, CyPet-SUMO1-YPet FRET cleavage. inhibition, % at 10 µM. hit rate 34% among 520. AID 651678, 2012; in the data active = inhibition mostly above about 35%, no sharp cut-off; inactive = mostly below about 32%;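 also: 0% = enzyme with DMSO and 100% = no enzyme control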
# SENP1 kin conf = human SENP1 catalytic domain inhibitors, confirmation, biochemical, kinetic FRET, single concentration. shares compounds with SENP1 FRET inh. recombinant SENP1, CyPet-SUMO1-YPet FRET kinetic cleavage. inhibition, % at 10 µM. hit rate 26% among 520. AID 651690, 2012; in the data active = inhibition mostly above about 32%, no sharp cut-off; inactive = mostly below about 29%;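 also: 0% = DMSO with enzyme and 100% = no enzyme substrate only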
# Starred values were filed as active, the others as inactive; i = inactive; . = no result given.
SMILES,SENP6 inh,SENP1 FRET inh,SENP8 block-1,SENP7 block,SENP8 block-2,NRP1-CendR mod,SENP1 inh conf,SENP1 kin conf
c1cnc2c(OCc3nc4ccccc4[nH]3)cccc2c1,3,1,2,13,-8,-28,.,.
Cc1ccc(C)c(NC(=O)COC(=O)c2ccc3ccccc3n2)c1,-6,38*,-6,-12,-21,-100,22,18
CCNC(=S)N1CCC(C(=O)c2ccc(F)cc2)CC1,.,2,18,.,.,12,.,.
Cc1nnc(NC(=O)C2COc3ccccc3O2)s1 (configuration not stated),-11,5,4,5,-4,1,.,.
Cc1nc2ccc(NS(=O)(=O)c3c(F)cc(F)cc3Br)cc2s1,3,44*,1,-7,8,-27,18,17
Cc1ccc(/C=N/NC(=O)c2cc3c(s2)CCCC3)o1,-11,-4,-246,-10,-10,-6,.,.
COc1cccc(NC(=O)CN(C)C(=O)CCNS(=O)(=O)c2ccc(C)cc2)c1,0,0,7,0,2,1,.,.
Oc1ccccc1NCC(O)Cn1ccc2ccccc21 (configuration not stated),10,37*,30,5,1,-68,5,1
Brc1cc(Br)c2nc3c(cc2c1)CCC3,-17,33*,9,-6,-3,-15,3,7
CC1(C)CC(=O)C2=C(C1)Nc1ccccc1NC2c1ccccc1F (configuration not stated),-6,36*,-1,-2,-8,15,-2,-1
CC1(C(=O)NCC2CCOCC2)Cc2c(-c3cccc(C(F)(F)F)c3)ccnc2O1 (configuration not stated),.,-2,11,.,.,7,.,.
CC(C)(C)OC(=O)N/N=C/c1ccc(N2CCOCC2)s1,3,44*,-184,10,-3,-93,64*,43*
COC(=O)C[C@@H]1C=C[C@H](NC(=O)Cc2ccccn2)[C@@H](CO)O1,.,-2,16,.,.,14,.,.
O=C(Nc1ccc2c(c1)OCCO2)C1C(c2ccccc2)=Nc2ccccc2N1C(=O)c1cccnc1 (configuration not stated),.,4,-96,.,.,3,.,.
COc1ccc(C(C(=O)Nc2c(C)cccc2C)N2CCN(C)CC2)cc1 (configuration not stated),.,2,27,.,.,0,.,.
CC1=NN(c2ccccc2)C(=O)/C1=C\C=C1\N(C)c2ccccc2C1(C)C,-7,27,18,6,6,-137,.,.
CN(C)CCNc1ccc(CO)c2oc3ccc(O)cc3c(=O)c12,.,58*,6,.,.,-7,65*,39*
O=C(Oc1ccc(-c2cnc3ccccc3n2)cc1)c1cccc([N+](=O)[O-])c1,24,1,-64,1,14,4,.,.
O=C(CCl)Nc1cccc(-c2cnc3ccccc3n2)c1,-5,1,-48,3,-15,-5,.,.
COc1cc(S(=O)(=O)Nc2ccc3nc(C)sc3c2)ccc1NC(C)=O,-9,36*,-24,8,-5,-31,20,16
COc1ccc(O)c(/C=N/NC(=S)Nc2cccc(S(=O)(=O)N(C)C)c2)c1,.,52,-299,.,.,-32,.,.
Nc1ncnc2c1C(c1ccccc1)c1c(ccc3ccccc13)O2 (configuration not stated),-11,0,2,-6,-16,-1,.,.
CNc1nc(-c2ccc([N+](=O)[O-])cc2)cs1,1,44*,38,10,-4,-2,13,12
O=C(COC(=O)CCc1ccccc1)NCc1ccc2c(c1)OCO2,10,32*,26,2,4,-5,-4,0
COc1ccc(NC2=Nc3cccc4cccc2c34)cc1OC,-6,70*,32,-2,-5,5,29,12
SMILES,SENP6 inh,SENP1 FRET inh,SENP8 block-1,SENP7 block,SENP8 block-2,NRP1-CendR mod,SENP1 inh conf,SENP1 kin conf
CS(=O)(=O)Nc1ccccc1C(=O)OCC(=O)N1CCC(c2ccccc2)=N1,4,-1,-131,7,-2,-12,.,.
Cn1c(=O)c2c(-c3ccccc3)n(-c3ccc(N)cc3)cc2n(C)c1=O,.,45*,60*,.,.,37*,24,9
CCOC(=O)/C(C#N)=C/c1cc2ccccc2nc1N1CCOCC1,-1,67*,7,0,5,-21,35,20
O=C(CSCc1ccccc1)N=Nc1c(O)[nH]c2ccccc12,10,3,35,3,1,-4,.,.
CC1(C)CC(=O)C2=C(C1)Nc1ccccc1S2,-1,46*,13,1,0,59,29*,5
Fc1ccc(C2=CC(c3cccs3)n3nnnc3N2)cc1 (configuration not stated),-5,33*,-20,-3,-1,17,10,11
O=c1[nH]c(-c2ccccn2)cc2ccccc12,5,-2,-417,0,-3,-4,.,.
CC(C(=O)c1ccc(Br)cc1)[n+]1cccc2ccccc21 (configuration not stated),-3,52*,-43,-3,-7,-27,18,22
Cc1cccc2c(=O)n3c(cc12)-c1[nH]c2ccccc2c1CC3,.,-134,i,.,.,7,.,.
CC(=O)c1ccc(NC2OC(C)C(O)C(O)C2O)cc1 (configuration not stated),-3,1,17,-2,-3,4,.,.
COc1cc(NC2=Nc3cccc4cccc2c34)cc(OC)c1OC,-2,68*,17,-5,4,-66,39*,22
CCOc1cc(/C=C2\SC(=S)N(NS(=O)(=O)c3ccccc3)C2=O)ccc1O,46,82*,39,-3,42,-225,124*,70*
Cc1nc2[nH]onc2c2nccc(=O)c12,-20,52*,-27,-2,-10,4,50*,48*
O=C1NC(=S)SC1=Cc1cc(Br)ccc1O,.,32*,25,.,.,-245,96*,52*
CN1CCN(C2=Nc3c(Cl)cc(Cl)c4cccc2c34)CC1,-3,82*,31,7,2,-53,101*,57*
Cc1noc(C)c1C(=O)OCC(=O)Nc1ccccc1SCC#N,-7,44*,6,-2,-18,-10,17,14
COc1ccccc1-c1csc(C(C)(NC(C)=O)c2ccccc2)n1 (configuration not stated),.,2,13,.,.,14,.,.
CC(=O)n1c2ccccc2c2c1c1ccccc1n2C,-14,75*,-9,-5,-4,38*,-13,-11
